Experimental data: ChEMBL document CHEMBL4265950, “Discovery of furyl/thienyl β-carboline derivatives as potent and selective PDE5 inhibitors with excellent vasorelaxant effect” (Eur J Med Chem, 2018)

Experiments:
[1] = target: T1, cGMP-specific 3',5'-cyclic phosphodiesterase (Homo sapiens, UniProt O76074); experiment: Inhibition of PDE5 (unknown origin)
[2] = target: T1, cGMP-specific 3',5'-cyclic phosphodiesterase; experiment: Inhibition of full length recombinant human N-terminal GST-tagged PDE5A1 expressed in baculovirus infected sf9 cells using FAM-cyclic-3',5-GMP as substrate after 1 hr by fluorescence polarization assay
[3] = target: Cone cGMP-specific 3',5'-cyclic phosphodiesterase subunit alpha' (Homo sapiens, UniProt P51160); experiment: Inhibition of full length recombinant human N-terminal GST-tagged PDE6C expressed in baculovirus infected sf9 cells using […] as substrate after 1 hr by fluorescence polarization assay
Chain of Cone cGMP-specific 3',5'-cyclic phosphodiesterase subunit alpha' (P51160 whole entry): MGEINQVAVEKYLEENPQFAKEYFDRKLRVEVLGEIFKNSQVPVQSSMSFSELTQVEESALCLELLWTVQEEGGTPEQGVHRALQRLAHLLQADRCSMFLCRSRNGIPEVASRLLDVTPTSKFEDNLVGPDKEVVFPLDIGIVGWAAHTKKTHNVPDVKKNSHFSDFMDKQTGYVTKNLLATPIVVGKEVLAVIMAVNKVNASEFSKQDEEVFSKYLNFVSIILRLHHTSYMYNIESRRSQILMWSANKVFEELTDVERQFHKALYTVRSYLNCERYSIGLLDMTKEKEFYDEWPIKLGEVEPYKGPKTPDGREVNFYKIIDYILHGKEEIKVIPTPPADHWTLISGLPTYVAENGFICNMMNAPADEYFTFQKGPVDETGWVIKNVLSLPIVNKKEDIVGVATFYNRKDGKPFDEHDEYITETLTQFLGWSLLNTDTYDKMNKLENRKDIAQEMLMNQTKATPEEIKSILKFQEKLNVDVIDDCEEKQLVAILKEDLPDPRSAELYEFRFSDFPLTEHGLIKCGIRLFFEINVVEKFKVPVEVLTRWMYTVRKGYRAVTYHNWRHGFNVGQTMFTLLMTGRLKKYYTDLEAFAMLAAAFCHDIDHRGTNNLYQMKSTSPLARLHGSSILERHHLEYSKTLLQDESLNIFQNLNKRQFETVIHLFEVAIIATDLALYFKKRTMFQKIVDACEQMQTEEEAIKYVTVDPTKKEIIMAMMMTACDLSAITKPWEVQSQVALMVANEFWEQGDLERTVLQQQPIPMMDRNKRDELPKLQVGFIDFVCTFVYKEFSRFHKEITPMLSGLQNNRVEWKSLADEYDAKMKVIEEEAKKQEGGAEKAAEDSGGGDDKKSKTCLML

[4] = target: Dual specificity calcium/calmodulin-dependent 3',5'-cyclic nucleotide phosphodiesterase 1A (Homo sapiens, UniProt P54750); experiment: Inhibition of full length recombinant human N-terminal GST-tagged PDE1A expressed in baculovirus infected sf9 cells using FAM-cyclic-3',5-AMP as substrate after 1 hr by fluorescence polarization assay
Chain of Dual specificity calcium/calmodulin-dependent 3',5'-cyclic nucleotide phosphodiesterase 1A (P54750 whole entry, canonical isoform): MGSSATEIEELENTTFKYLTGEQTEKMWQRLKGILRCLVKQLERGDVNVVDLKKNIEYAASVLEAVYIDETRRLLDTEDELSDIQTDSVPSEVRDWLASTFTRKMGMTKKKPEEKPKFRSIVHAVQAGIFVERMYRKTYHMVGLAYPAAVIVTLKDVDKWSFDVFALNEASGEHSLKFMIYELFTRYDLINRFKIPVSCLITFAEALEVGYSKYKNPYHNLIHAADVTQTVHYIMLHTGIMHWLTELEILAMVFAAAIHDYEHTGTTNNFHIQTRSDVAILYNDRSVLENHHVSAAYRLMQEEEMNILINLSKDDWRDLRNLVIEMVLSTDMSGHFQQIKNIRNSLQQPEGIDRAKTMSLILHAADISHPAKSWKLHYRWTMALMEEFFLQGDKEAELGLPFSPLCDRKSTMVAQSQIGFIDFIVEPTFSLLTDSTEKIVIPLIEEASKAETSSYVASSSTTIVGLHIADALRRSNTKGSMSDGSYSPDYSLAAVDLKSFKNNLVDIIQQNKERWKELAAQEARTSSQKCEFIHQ
Procedure, shortened: (§1)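 Fluorescence polarization assay run at 25 °C for 60 min in 40 mM MOPS pH 7.5, 0.5 mM EDTA, 15 mM MgCl2, 0.15 mg/mL BSA, 1 mM DTT, 0.05% ProClin 200. Contained 15 ng/mL PDE isoform and 100 nM FAM-cGMP or FAM-cAMP according to isoform, with 1% DMSO final. Binding agent added for 1 h at 25 °C; read at […] nm. IC50 from normalized nonlinear dose-response fit.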

Homo sapiens [5] = species on record: Homo sapiens; experiment: Selectivity index, ratio of IC50 for inhibition of full length recombinant human N-terminal GST-tagged PDE6C expressed in baculovirus infected sf9 cells to IC50 for inhibition of full length recombinant human N-terminal GST-tagged PDE5A1 expressed in baculovirus infected sf9 cells
[6] = target: 3',5'-cyclic-AMP phosphodiesterase 4A (Homo sapiens, UniProt P27815); experiment: Inhibition of full length recombinant human N-terminal GST-tagged PDE4A1A expressed in baculovirus infected sf9 cells using FAM-cyclic-3',5-AMP as substrate after 1 hr by fluorescence polarization assay
Chain of 3',5'-cyclic-AMP phosphodiesterase 4A (P27815 whole entry): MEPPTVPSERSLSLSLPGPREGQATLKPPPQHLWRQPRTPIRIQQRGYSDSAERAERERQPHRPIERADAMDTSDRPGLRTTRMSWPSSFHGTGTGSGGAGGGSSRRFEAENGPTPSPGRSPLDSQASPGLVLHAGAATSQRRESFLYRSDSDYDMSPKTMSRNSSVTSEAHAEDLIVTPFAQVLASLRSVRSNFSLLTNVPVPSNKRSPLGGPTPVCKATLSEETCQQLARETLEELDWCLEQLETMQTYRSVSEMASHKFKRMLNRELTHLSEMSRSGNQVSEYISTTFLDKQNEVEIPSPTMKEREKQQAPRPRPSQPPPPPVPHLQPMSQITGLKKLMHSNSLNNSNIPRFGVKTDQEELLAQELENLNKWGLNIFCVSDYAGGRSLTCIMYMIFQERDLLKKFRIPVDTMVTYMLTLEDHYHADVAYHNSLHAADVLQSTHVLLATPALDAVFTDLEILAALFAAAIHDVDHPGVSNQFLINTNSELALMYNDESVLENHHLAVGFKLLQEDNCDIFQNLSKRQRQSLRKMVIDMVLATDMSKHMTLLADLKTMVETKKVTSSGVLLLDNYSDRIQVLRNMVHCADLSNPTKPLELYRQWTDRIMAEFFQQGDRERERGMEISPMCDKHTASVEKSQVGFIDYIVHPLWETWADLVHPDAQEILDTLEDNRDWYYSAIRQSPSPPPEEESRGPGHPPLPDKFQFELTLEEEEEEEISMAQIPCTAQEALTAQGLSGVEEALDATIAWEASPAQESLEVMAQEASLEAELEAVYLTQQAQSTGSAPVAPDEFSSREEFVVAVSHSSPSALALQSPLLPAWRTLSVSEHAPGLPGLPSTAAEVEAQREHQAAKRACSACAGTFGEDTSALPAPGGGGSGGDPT

[7] = target: Dual 3',5'-cyclic-AMP and -GMP phosphodiesterase 11A (Homo sapiens, UniProt Q9HCR9); experiment: Inhibition of full length recombinant human N-terminal GST-tagged PDE11A4 expressed in baculovirus infected sf9 cells using FAM-cyclic-3',5-AMP as substrate after 1 hr by fluorescence polarization assay
Chain of Dual 3',5'-cyclic-AMP and -GMP phosphodiesterase 11A (Q9HCR9 whole entry): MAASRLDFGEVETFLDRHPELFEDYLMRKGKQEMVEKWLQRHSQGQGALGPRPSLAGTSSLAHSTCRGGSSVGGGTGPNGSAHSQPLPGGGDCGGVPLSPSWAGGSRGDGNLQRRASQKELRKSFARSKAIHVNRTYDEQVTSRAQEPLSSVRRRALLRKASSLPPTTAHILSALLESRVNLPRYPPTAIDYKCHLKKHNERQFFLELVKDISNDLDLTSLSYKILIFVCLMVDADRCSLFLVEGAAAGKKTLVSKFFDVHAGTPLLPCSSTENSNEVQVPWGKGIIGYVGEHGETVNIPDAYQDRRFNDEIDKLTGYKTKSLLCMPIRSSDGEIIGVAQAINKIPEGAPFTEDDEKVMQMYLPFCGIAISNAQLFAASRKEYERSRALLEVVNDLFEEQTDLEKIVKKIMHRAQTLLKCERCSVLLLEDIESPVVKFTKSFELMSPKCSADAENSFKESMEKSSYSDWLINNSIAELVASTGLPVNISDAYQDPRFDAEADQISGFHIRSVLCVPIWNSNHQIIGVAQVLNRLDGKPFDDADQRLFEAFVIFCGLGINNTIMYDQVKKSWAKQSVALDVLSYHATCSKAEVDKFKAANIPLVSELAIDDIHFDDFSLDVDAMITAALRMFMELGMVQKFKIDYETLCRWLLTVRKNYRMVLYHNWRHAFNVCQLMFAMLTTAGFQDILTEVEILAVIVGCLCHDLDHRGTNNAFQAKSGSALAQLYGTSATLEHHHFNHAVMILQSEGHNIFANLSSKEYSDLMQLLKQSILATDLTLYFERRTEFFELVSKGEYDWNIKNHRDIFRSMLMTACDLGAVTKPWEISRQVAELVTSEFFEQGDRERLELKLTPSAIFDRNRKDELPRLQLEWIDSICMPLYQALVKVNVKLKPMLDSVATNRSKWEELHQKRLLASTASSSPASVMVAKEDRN

[8] = target: cGMP-inhibited 3',5'-cyclic phosphodiesterase 3B (Homo sapiens, UniProt Q13370); experiment: Inhibition of recombinant human N-terminal GST-tagged PDE3B (592 to end residues) expressed in baculovirus infected sf9 cells using FAM-cyclic-3',5-AMP as substrate after 1 hr by fluorescence polarization assay; procedure, shortened: as §1
Chain of cGMP-inhibited 3',5'-cyclic phosphodiesterase 3B (Q13370 whole entry, the tested form may be a part): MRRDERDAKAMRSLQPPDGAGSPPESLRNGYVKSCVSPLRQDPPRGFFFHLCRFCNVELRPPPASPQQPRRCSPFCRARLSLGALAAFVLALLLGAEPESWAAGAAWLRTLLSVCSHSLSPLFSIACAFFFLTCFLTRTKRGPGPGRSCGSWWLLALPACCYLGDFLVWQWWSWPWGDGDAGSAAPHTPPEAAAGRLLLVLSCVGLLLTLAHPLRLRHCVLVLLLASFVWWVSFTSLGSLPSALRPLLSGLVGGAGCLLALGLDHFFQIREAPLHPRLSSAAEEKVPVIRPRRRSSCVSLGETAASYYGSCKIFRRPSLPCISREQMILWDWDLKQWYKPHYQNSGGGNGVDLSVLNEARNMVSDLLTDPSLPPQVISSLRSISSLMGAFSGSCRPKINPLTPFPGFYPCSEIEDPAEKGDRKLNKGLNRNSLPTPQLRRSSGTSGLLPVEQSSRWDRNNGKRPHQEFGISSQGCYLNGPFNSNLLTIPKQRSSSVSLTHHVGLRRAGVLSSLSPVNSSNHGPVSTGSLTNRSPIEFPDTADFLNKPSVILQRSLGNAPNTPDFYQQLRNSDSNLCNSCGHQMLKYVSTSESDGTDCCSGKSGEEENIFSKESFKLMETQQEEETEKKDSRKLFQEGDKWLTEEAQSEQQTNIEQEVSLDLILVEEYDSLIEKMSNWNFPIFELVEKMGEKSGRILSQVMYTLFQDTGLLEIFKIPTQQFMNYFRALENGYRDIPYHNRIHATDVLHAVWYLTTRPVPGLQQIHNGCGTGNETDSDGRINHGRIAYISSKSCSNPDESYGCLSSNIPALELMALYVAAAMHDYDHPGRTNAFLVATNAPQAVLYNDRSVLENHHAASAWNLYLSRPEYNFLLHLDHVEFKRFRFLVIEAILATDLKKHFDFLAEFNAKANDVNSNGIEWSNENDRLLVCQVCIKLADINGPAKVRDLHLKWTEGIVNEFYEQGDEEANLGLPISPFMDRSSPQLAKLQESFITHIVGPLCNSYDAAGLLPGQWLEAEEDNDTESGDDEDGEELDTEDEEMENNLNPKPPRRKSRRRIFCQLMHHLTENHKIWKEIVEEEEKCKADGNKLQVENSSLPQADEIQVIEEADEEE

[9] = target: cGMP-dependent 3',5'-cyclic phosphodiesterase (Homo sapiens, UniProt O00408); experiment: Inhibition of recombinant human N-terminal FLAG-tagged PDE2A (2 to 941 residues) expressed in baculovirus infected sf9 cells using FAM-cyclic-3',5-AMP as substrate after 1 hr by fluorescence polarization assay; procedure, shortened: as §1
Homo sapiens [10] = species on record: Homo sapiens; experiment: Selectivity index, ratio of IC50 for inhibition of full length recombinant human N-terminal GST-tagged PDE11A4 expressed in baculovirus infected sf9 cells to IC50 for inhibition of full length recombinant human N-terminal GST-tagged PDE5A1 expressed in baculovirus infected sf9 cells
[11] = target: T1, cGMP-specific 3',5'-cyclic phosphodiesterase; experiment: Inhibition of full length recombinant human N-terminal GST-tagged PDE5A1 expressed in baculovirus infected sf9 cells at 100 nM using FAM-cyclic-3',5-GMP as substrate after 1 hr by fluorescence polarization assay relative to control
Procedure, shortened: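 Single-point test at 100 nM, reported as percent inhibition. Human PDE5 at 15 ng/mL with 100 nM FAM-cGMP in MOPS pH 7.5 buffer (MgCl2, EDTA, BSA, DTT), 1% DMSO final, 60 min at 25 °C. Binding agent added for 1 h, then fluorescence polarization read at […] nm.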

[12] = target: cGMP-specific 3',5'-cyclic phosphodiesterase (Rattus norvegicus) (UniProt O54735); experiment: (§2) Inhibition of PDE5 in Wistar rat mesentric arteries assessed as inhibition of phenylephrine-induced contraction by measuring increase in acetylcholine-induced vasorelaxation by pressure myographic method
Procedure, shortened: (§3)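 Third-order rat mesenteric arteries (110–150 µm), 3–4 mm unbranched segments, cannulated in PSS (pH 7.4, 95% O2/5% CO2). Equilibrated 35 min while pressure was stepped 10→60 mmHg. Checked with 120 mM KCl and acetylcholine, then constricted with 20 µM phenylephrine (norepinephrine in text) and given compounds cumulatively. Ca²⁺-free PSS set maximal dilation. Outer diameter recorded as % relaxation; EC50 from normalized nonlinear fit.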

[13] = target: cGMP-specific 3',5'-cyclic phosphodiesterase (Rattus norvegicus, UniProt O54735); experiment: as §2; procedure, shortened: as §3
[14] = Stability of the compound in PDE5 enzyme assay condition at 100 uM by HPLC analysis; assay type: ADME
[15] = target: High affinity 3',5'-cyclic-AMP phosphodiesterase 7A (Homo sapiens, UniProt Q13946); experiment: Inhibition of recombinant human N-terminal GST-tagged PDE7A (122 to end residues) expressed in baculovirus infected sf9 cells using FAM-cyclic-3',5-AMP as substrate after 1 hr by fluorescence polarization assay; procedure, shortened: as §1
Chain of High affinity 3',5'-cyclic-AMP phosphodiesterase 7A (Q13946 whole entry): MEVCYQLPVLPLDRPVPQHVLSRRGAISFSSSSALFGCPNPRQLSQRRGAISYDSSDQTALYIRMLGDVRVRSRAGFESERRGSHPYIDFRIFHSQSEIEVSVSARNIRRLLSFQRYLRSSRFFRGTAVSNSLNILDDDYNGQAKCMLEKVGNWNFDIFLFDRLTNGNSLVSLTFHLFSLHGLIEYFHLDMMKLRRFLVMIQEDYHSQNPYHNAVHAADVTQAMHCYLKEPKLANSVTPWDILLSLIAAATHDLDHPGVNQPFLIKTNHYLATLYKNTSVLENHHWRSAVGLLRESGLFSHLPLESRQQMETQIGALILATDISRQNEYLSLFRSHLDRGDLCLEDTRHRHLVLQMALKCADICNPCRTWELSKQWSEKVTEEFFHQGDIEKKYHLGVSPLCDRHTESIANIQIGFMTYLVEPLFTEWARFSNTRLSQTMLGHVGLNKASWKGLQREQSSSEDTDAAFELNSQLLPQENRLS

[16] = target: High affinity cGMP-specific 3',5'-cyclic phosphodiesterase 9A (Homo sapiens, UniProt O76083); experiment: Inhibition of full length recombinant human N-terminal GST-tagged PDE9A2 expressed in baculovirus infected sf9 cells using […] as substrate after 1 hr by fluorescence polarization assay; procedure, shortened: as §1
[17] = target: High affinity cAMP-specific and IBMX-insensitive 3',5'-cyclic phosphodiesterase 8A (Homo sapiens, UniProt O60658); experiment: Inhibition of full length recombinant human N-terminal GST-tagged PDE8A1 expressed in baculovirus infected sf9 cells using FAM-cyclic-3',5-AMP as substrate after 1 hr by fluorescence polarization assay; procedure, shortened: as §1
[18] = target: cAMP and cAMP-inhibited cGMP 3',5'-cyclic phosphodiesterase 10A (Homo sapiens, UniProt Q9Y233); experiment: Inhibition of recombinant human N-terminal GST-tagged PDE10A1 (2 to 789 residues) expressed in baculovirus infected sf9 cells using FAM-cyclic-3',5-AMP as substrate after 1 hr by fluorescence polarization assay; procedure, shortened: as §1
Homo sapiens [19] = species on record: Homo sapiens; experiment: Selectivity ratio of IC50 for PDE6 (unknown origin) to IC50 for PDE5 (unknown origin)
Homo sapiens [20] = species on record: Homo sapiens; experiment: Selectivity ratio of Ki for PDE6 (unknown origin) to Ki for PDE5 (unknown origin)

Row | Structure (SMILES) | IC50 [2] [nM] | IC50 [3] [nM] | IC50 [4] [nM] | IC50 [6] [nM] | IC50 [7] [nM] | IC50 [8] [nM] | IC50 [9] [nM] | inhibition [11] [%] | percent relaxation [12] | EC50 [13] [nM] | Ratio IC50 (Homo sapiens [5]) | Ratio IC50 (Homo sapiens [10]) | other results
1 | CCN1C(=O)[C@@H]2Cc3c([nH]c4ccccc34)[C@@H](c3ccc(Br)s3)N2C1=O | – | – | – | – | – | – | – | – | – | – | – | – | IC50 [1]: 160 nM
2 | c1ccc(CNc2ncnc3sc4c(c23)CCCCC4)cc1 | – | – | – | – | – | – | – | – | – | – | – | – | IC50 [1]: 190 nM
3 | CCc1ccc(C2c3[nH]c4ccccc4c3C(=O)CN2c2ncc(-c3ccc(OC)c(OC)c3)cn2)o1 (stereo unspecified) | 52.5 | 288 | – | – | 634 | – | – | 73.3 | – | – | 5 | 12 | Stability [14]: Stable
4 | CC(C)(C)Oc1ccc(Cc2[nH]c(-c3ccco3)c3c(=O)c4ccccc4oc23)cc1 | – | – | – | – | – | – | – | – | – | – | – | – | IC50 [1]: 240 nM
5 | CCNC(=O)N1[C@H](c2ccc(CC)o2)c2[nH]c3ccccc3c2C[C@@H]1C(=O)OC | – | – | – | – | – | – | – | 46.1 | – | – | – | – | Stability [14]: Stable
6 | CCc1ccc(C2c3[nH]c4ccccc4c3CCN2c2ccc(-c3ccccn3)cn2)s1 (stereo unspecified) | – | – | – | – | – | – | – | – | – | – | – | – | IC50 [1]: 86 nM
7 | CN1CC(=O)N2[C@H](c3ccc4c(c3)OCO4)c3[nH]c4ccccc4c3C[C@@H]2C1=O | – | – | > 10000 | – | – | > 10000 | > 10000 | – | – | 78 | – | – | IC50 [15]: > 10000 nM; IC50 [16]: > 10000 nM; IC50 [17]: > 10000 nM; IC50 [18]: > 10000 nM
8 | CCCCCN1C(=O)[C@@H]2Cc3c([nH]c4ccccc34)[C@@H](c3ccc(Br)s3)N2C1=O | – | – | – | – | – | – | – | – | – | – | – | – | IC50 [1]: 170 nM
9 | COc1ccc(CN=c2[nH]c(N3CCC[C@H]3CO)ncc2C(=O)NCc2ncccn2)cc1Cl | – | – | – | – | – | – | – | – | – | – | – | – | Ki [1]: 5 nM
10 | CCc1ccc(C(=O)c2[nH]c3ccccc3c2CCNc2ccc(-c3ccccn3)cn2)s1 | – | – | – | – | – | – | – | 25.2 | – | – | – | – | Stability [14]: Stable
11 | CCc1ccc(C2c3[nH]c4ccccc4c(=O)c3CN2c2ncc(-c3ccccn3)cn2)s1 (stereo unspecified) | – | – | – | – | – | – | – | – | – | – | – | – | Ratio IC50 (Homo sapiens [19]): 8
12 | CN1CCN(C(=O)c2ccc(-c3ccc(C(=O)N4CCc5c([nH]c6ccccc56)C4c4ccc5c(c4)OCO5)o3)cc2)CC1 (racemic) | – | – | – | – | – | – | – | – | – | – | – | – | Ki [1]: 8 nM; Ratio Ki (Homo sapiens [20]): 187
13 | CCNC(=O)c1cc2c([nH]c3ccccc32)c(-c2ccc(CC)s2)n1 | 227 | – | – | – | – | – | – | 47.8 | – | – | – | – | Stability [14]: Stable
14 | COc1ccc(CNc2nc(N3CCC[C@H]3CO)ncc2C(=O)NCc2ncccn2)cc1Cl | – | – | – | – | – | – | – | – | – | – | – | – | Ratio Ki (Homo sapiens [20]): 1000
15 | COc1ccc(-c2cnc(N3CC(=O)c4c([nH]c5ccccc45)C3c3ccc4c(c3)OCO4)nc2)cc1OC (racemic) | – | – | – | – | – | – | – | – | – | – | – | – | Ki [1]: 8 nM
16 | CCc1ccc(C2c3[nH]c4ccccc4c(=O)c3CN2c2ncc(-c3ccccn3)cn2)o1 (stereo unspecified) | – | – | – | – | – | – | – | – | – | – | – | – | IC50 [1]: 0.53 nM; Ratio IC50 (Homo sapiens [19]): 4

Continued, in another order:

Row | IC50 [2] [nM] | IC50 [3] [nM] | IC50 [4] [nM] | IC50 [6] [nM] | IC50 [7] [nM] | IC50 [8] [nM] | IC50 [9] [nM] | inhibition [11] [%] | percent relaxation [12] | EC50 [13] [nM] | Structure (SMILES) | Ratio IC50 (Homo sapiens [5]) | Ratio IC50 (Homo sapiens [10]) | other results
17 | 7.02 | > 1000 | > 20000 | > 10000 | 169 | > 20000 | > 20000 | 91.4 | Dose-dependent effect | 103 | CCc1ccc([C@@H]2c3[nH]c4ccccc4c3C[C@@H]3C(=O)N(CC)C(=O)N23)s1 | > 142 | 24 | –
18 | 5.24 | 56 | > 20000 | > 10000 | > 1000 | > 20000 | > 20000 | 94.1 | Dose-dependent effect | 58 | CCc1ccc([C@@H]2c3[nH]c4ccccc4c3C[C@H]3C(=O)N(CC)C(=O)N23)s1 | 11 | > 190 | Stability [14]: Stable
19 | 7.2 | 136 | > 20000 | > 10000 | 219 | > 20000 | > 20000 | 99.2 | Dose-dependent effect | 55 | CN1CC(=O)N2[C@H](c3ccc(Br)s3)c3[nH]c4ccccc4c3C[C@@H]2C1=O | 19 | 30 | –
20 | 8.68 | > 1000 | > 20000 | > 10000 | 173 | > 20000 | > 20000 | 96 | Dose-dependent effect | 71 | Cc1ccc([C@@H]2c3[nH]c4ccccc4c3C[C@@H]3C(=O)N(C)CC(=O)N23)s1 | > 115 | 20 | –
21 | 8.44 | > 1000 | > 20000 | > 10000 | 99 | > 20000 | > 20000 | 85.8 | Dose-dependent effect | 225 | CCc1ccc([C@@H]2c3[nH]c4ccccc4c3C[C@@H]3C(=O)N(CC)C(=O)N23)o1 | > 118 | 12 | –
22 | 10.5 | 62 | > 20000 | > 10000 | 4 | > 20000 | > 20000 | 85.4 | Dose-dependent effect | 191 | CCN1C(=O)[C@@H]2Cc3c([nH]c4ccccc34)[C@@H](c3ccc(C)o3)N2C1=O | 6 | 0.4 | –
23 | 12.7 | > 1000 | > 20000 | > 10000 | 119 | > 20000 | > 20000 | 98.4 | Dose-dependent effect | 725 | CCc1ccc([C@@H]2c3[nH]c4ccccc4c3C[C@@H]3C(=O)N(C)CC(=O)N23)o1 | > 79 | 9 | Stability [14]: Stable
